Columns and labels:
[1] = Intrinsic clearance in CD-1 mouse liver microsomes at 0.5 uM in presence of NADPH measured up to 30 mins by UPLC-MS/MS analysis; assay type: ADME, Microsome; conditions: 0.5 h
Summary of the method: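 Female CD1 mouse liver microsomes, test compound 0.5 μM; reaction started with excess NADPH (8 mg/mL in 50 mM potassium phosphate, pH 7.4). Aliquots at 0, 3, 6, 9, 15, 30 min quenched in acetonitrile, internal standard added, protein spun down; UPLC-MS/MS. Rate constant k from exponential decay of compound/internal standard peak-area ratio.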

THP-1 = assay: Cytotoxicity against human THP-1 cells incubated for 72 hrs by resazurin dye based assay; assay type: cell-based; conditions: THP-1, 72 h
[2] = Kinetic aqueous solubility of compound in phosphate buffer at pH 7.4 incubated for 1 hr; assay type: physicochemical; conditions: read-out: Kinetic_solubility
Summary of the method: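 10 mM DMSO stock diluted 20-fold into pH 7.4 phosphate buffered saline, equilibrated 1 h at room temperature, filtered; filtrate quantified by calibrated charged aerosol detection.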

[3] = AUC (0 to T last) in rat at 10 mg/kg; assay type: ADME, organism-based; set-up: dose 10 mg/kg; conditions: in vivo

Row | intrinsic clearance [1] [mL/min/g] | SMILES | also measured
1 | 3.4 | COc1ccccc1-c1n[nH]c2nc(NC3CCN(c4ccc(Cl)nn4)CC3)ncc12 | 
2 | 6.7 | O=C(Cc1ccc(F)cc1F)N1CCC(Nc2ncc3c(-c4ccccn4)n[nH]c3n2)CC1 | 
3 | 3.1 | O=C(Cc1ccc(F)c(F)c1)N1CCC(Nc2ncc3c(C4CCOCC4)n[nH]c3n2)CC1 | 
4 | 0.6 | Clc1ccc(N2CCC(Nc3ncc4c(N5CCOCC5)n[nH]c4n3)CC2)nn1 | 
5 | 2 | COc1ccccc1-c1n[nH]c2nc(NC3CCN(C(=O)N4CCOCC4)CC3)ncc12 | 
6 | 9 | COc1ccccc1-c1n[nH]c2nc(NC3CCN(C(=O)OCc4ccccc4)CC3)ncc12 | 
7 | 30 | CC(C)Cc1n[nH]c2nc(NC3CCN(C(=O)Cc4ccc(Cl)cc4Cl)CC3)ncc12 | 
8 | 3.3 | Cn1nccc1-c1n[nH]c2nc(NC3CCN(C(=O)Cc4ccc(F)cc4F)CC3)ncc12 | 
9 | 0.8 | O=C(CC1CC1)N1CCC(Nc2ncc3c(C4CCOCC4)n[nH]c3n2)CC1 | 
10 | 27 | CCS(=O)(=O)N[C@H]1CC[C@H](Nc2ncc3c(CC(C)C)n[nH]c3n2)CC1 | EC50 (THP-1): > 50.1 µM; solubility kinetic at 1 h [2]: < 1 µM
11 | 5 | O=C(Cc1ccc(F)cc1F)N1CCC(Nc2ncc3c(C4CC4)n[nH]c3n2)CC1 | 
12 | 1.6 | O=C(Cc1ccc(F)c(F)c1)N1CCC(Nc2ncc3c(N4CCOCC4)n[nH]c3n2)CC1 | AUC(0-t) [3]: 448 ng·h/mL
13 | 14 | CCOC(=O)N1CCC(Nc2ncc3c(-c4ccccc4OC)n[nH]c3n2)CC1 | 
14 | 7.2 | O=C(Cc1ccc(F)cc1F)N1CCC(Nc2ncc3c(-c4ccccc4)n[nH]c3n2)CC1 | 
15 | 2 | O=C(Cc1ccc(F)cc1F)N1CCC(Nc2ncc3c(N4CCOCC4)n[nH]c3n2)CC1 | 
16 | < 0.5 | O=C(Cc1ccc(F)cc1F)N1CCC(Nc2ncc3c(CN4CCOCC4)n[nH]c3n2)CC1 | 
17 | 0.5 | O=C(Cc1ccc(F)cc1F)N1CCC(Nc2ncc3c(C4CCOCC4)n[nH]c3n2)CC1 | 
18 | 14 | COc1ccccc1-c1n[nH]c2nc(NC3CCN(S(=O)(=O)CCC(F)(F)F)CC3)ncc12 | 
19 | 7 | CC(C)Cc1n[nH]c2nc(NC3CCN(C(=O)c4ccccc4)CC3)ncc12 | 
20 | 18 | CC(C)Cc1n[nH]c2nc(NC3CCN(C(=O)Cc4ccccc4)CC3)ncc12 | 
21 | 5 | COc1ccccc1-c1n[nH]c2nc(NC3CCN(C(=O)Cc4ccc(F)cc4F)CC3)ncc12 | 
22 | 22 | CC(C)(C)Cc1n[nH]c2nc(NC3CCN(C(=O)Cc4ccc(F)cc4F)CC3)ncc12 | 
23 | 15 | COc1ncccc1-c1n[nH]c2nc(NC3CCN(C(=O)Cc4ccc(F)cc4F)CC3)ncc12 | 
24 | 12 | CC(C)Cc1n[nH]c2nc(NC3CCN(C(=O)Cc4ccc(F)cc4F)CC3)ncc12 | 
25 | 1.6 | COc1ccccc1-c1n[nH]c2nc(NC3CCN(C(=O)CC4CC4)CC3)ncc12 | 
26 | > 50 | CC(C)Cc1n[nH]c2nc(NC3CCN(S(=O)(=O)Cc4ccccc4)CC3)ncc12 | 
27 | 6.3 | COc1ccccc1-c1n[nH]c2nc(NC3CCN(C(=O)Cc4ccc(F)c(F)c4)CC3)ncc12 | 
